Measurements taken from ChEMBL document CHEMBL1275496, “In vivo pharmacodynamic target investigation for micafungin against Candida albicans and C. glabrata in a neutropenic murine candidiasis model” (Antimicrob Agents Chemother, 2008).
Values after ≈ are worked out from the molar mass of the structure shown. *1 amine or outer side, *2 acyl side, *3 side chain or, on linkers, in order; H or OH if unused. Where a SMILES comes first, the peptide text is derived from it. Bridges are numbered along the chain shown (N, C = ends). [ ]: non-standard residue; d: D form. The star is where a group is joined. hTyr(3S-OH,4S-OH,3'-OSO3H) = N[C@H](C(=O)O)[C@H](O)[C@@H](O)c1ccc(O)c(OS(=O)(=O)O)c1; Orn(4R-OH,5R-OH) = O=C([C@H](C[C@@H](O)[C@@H](O)N[*:3])N[*:1])[*:2]; Pro(3S-OH,4S-Me) = C[C@H]1CN[C@H](C(=O)O)[C@H]1O; X1 = CCCCCOc1ccc(-c2cc(-c3ccc(C(=O)*)cc3)no2)cc1; Gln(3R-OH) = NC(=O)C[C@@H](O)[C@H](N)C(=O)O; Hyp = O=C(O)[C@@H]1C[C@@H](O)CN1

How the values were obtained:
Nakaseomyces glabratus [1] = assay: Antifungal activity against Candida glabrata isolate 570 infected in ICR/Swiss neutropenic mouse assessed as dose required for 1-log kill after 24 hrs; format: functional
In short: (§1)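 Neutropenic mice (cyclophosphamide sc 150 mg/kg day −4, 100 mg/kg day −1 and +2) infected iv by tail vein 2 h before therapy. Micafungin given ip every 24 h for 4 days at six fourfold-spaced dose levels, 0.078–80 mg/kg/24 h, 3 mice per group. Kidney CFU read at 96 h. Hill-model fit; dose giving 1 log10 below start-of-therapy burden.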

[2] = Ratio of AUC in ICR/Swiss neutropenic mouse at static dose of 2.4 mg/kg, ip after 24 hrs to MIC for Candida glabrata isolate 35315; format: functional; details: route intraperitoneal
[3] = Ratio of AUC in ICR/Swiss neutropenic mouse at static dose of 0.90 mg/kg, ip after 24 hrs to MIC for Candida glabrata isolate 5376; format: functional; details: dose 0.9 mg/kg; route intraperitoneal
[4] = Ratio of fAUC in ICR/Swiss neutropenic mouse at static dose of 1.98 mg/kg, ip after 24 hrs to MIC for Candida albicans isolate 580; format: functional; details: route intraperitoneal
[5] = Ratio of fAUC in ICR/Swiss neutropenic mouse at static dose of 2.84 mg/kg, ip after 24 hrs to MIC for Candida albicans isolate K1; format: functional; details: route intraperitoneal
[6] = Ratio of fAUC in ICR/Swiss neutropenic mouse at static dose of 2.18 mg/kg, ip after 24 hrs to MIC for Candida glabrata isolate 34341; format: functional; details: route intraperitoneal
[7] = Ratio of fAUC in ICR/Swiss neutropenic mouse at static dose of 0.90 mg/kg, ip after 24 hrs to MIC for Candida glabrata isolate 5376; format: functional; details: dose 0.9 mg/kg; route intraperitoneal
[8] = Ratio of AUC in ICR/Swiss neutropenic mouse at 1-Log kill dose of 10.4 mg/kg, ip after 24 hrs to MIC for Candida albicans isolate 98-210; format: functional; details: route intraperitoneal
[9] = Ratio of AUC in ICR/Swiss neutropenic mouse at 1-Log kill dose of 1.69 mg/kg, ip after 24 hrs to MIC for Candida glabrata isolate 32930; format: functional; details: route intraperitoneal
[10] = Ratio of AUC in ICR/Swiss neutropenic mouse at 1-Log kill dose of 2.0 mg/kg, ip after 24 hrs to MIC for Candida glabrata isolate 5376; format: functional; details: route intraperitoneal
[11] = Ratio of AUC in ICR/Swiss neutropenic mouse at 1-Log kill dose of 7.89 mg/kg, ip after 24 hrs to MIC for Candida glabrata isolate 33616; format: functional; details: route intraperitoneal
[12] = Ratio of fAUC in ICR/Swiss neutropenic mouse at 1-Log kill dose of 4.60 mg/kg, ip after 24 hrs to MIC for Candida albicans isolate 98-17; format: functional; details: dose 4.6 mg/kg; route intraperitoneal
[13] = Ratio of fAUC in ICR/Swiss neutropenic mouse at 1-Log kill dose of 2.36 mg/kg, ip after 24 hrs to MIC for Candida albicans isolate 580; format: functional; details: route intraperitoneal
[14] = Ratio of fAUC in ICR/Swiss neutropenic mouse at 1-Log kill dose of 4.08 mg/kg, ip after 24 hrs to MIC for Candida albicans isolate K1; format: functional; details: route intraperitoneal
[15] = Ratio of fAUC in ICR/Swiss neutropenic mouse at 1-Log kill dose of 3.77 mg/kg, ip after 24 hrs to MIC for Candida glabrata isolate 35315; format: functional; details: route intraperitoneal
[16] = Ratio of fAUC in ICR/Swiss neutropenic mouse at 1-Log kill dose of 5.46 mg/kg, ip after 24 hrs to MIC for Candida glabrata isolate 5592; format: functional; details: route intraperitoneal
[17] = Ratio of fAUC in ICR/Swiss neutropenic mouse at 1-Log kill dose of 6.70 mg/kg, ip after 24 hrs to MIC for Candida glabrata isolate 570; format: functional; details: dose 6.7 mg/kg; route intraperitoneal
[18] = AUC in healthy human at 100 mg/day; format: ADME, organism-based; details: plasma
Candida albicans [19] = assay: Antifungal activity against Candida albicans; format: functional
In short: (§2)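 Broth microdilution MIC per CLSI M27-A2. Two endpoints were read against the drug-free control well: partial inhibition (M1, CLSI recommended) and complete inhibition (M2). Tests were run in duplicate on four separate occasions, and the value is the mean.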

Nakaseomyces glabratus [20] = assay: Antifungal activity against Candida glabrata; format: functional; in short: as §2
Nakaseomyces glabratus [21] = assay: Antifungal activity against Candida glabrata isolate 34341 by CLSI method; format: functional
In short: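 Broth microdilution per CLSI M27-A2. The MIC was read at partial inhibition (M1) and at complete inhibition (M2) against the drug-free control. Done in duplicate on four separate occasions and reported as the mean.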

Nakaseomyces glabratus [22] = assay: Antifungal activity against Candida glabrata isolate 32930 by CLSI method; format: functional; in short: as §2
Nakaseomyces glabratus [23] = assay: Antifungal activity against Candida glabrata isolate 5376 by CLSI method; format: functional; in short: as §2
[24] = Cmax in Candida infected ICR/Swiss neutropenic mouse at 80 mg/kg, ip; format: ADME, organism-based; set-up: dose 80 mg/kg, route intraperitoneal; details: in vivo
In short: (§3)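 Single intraperitoneal micafungin doses (80, 20, 5 mg/kg in 0.2 ml, 0.15 M NaCl) given to infected neutropenic mice. Serum was taken from 3 mice per time point at 1, 2, 4, 6, 8, 12, 24 and 48 h. Drug was measured by microbiologic assay with C. albicans K1 (LLOQ 0.12 μg/ml). Noncompartmental analysis; half-life by nonlinear least squares; AUC by trapezoidal rule.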

[25] = Half life in Candida infected ICR/Swiss neutropenic mouse at 80 mg/kg, ip; format: ADME, organism-based; set-up: dose 80 mg/kg, route intraperitoneal; details: in vivo; in short: as §3
[26] = AUC (0 to infinity) in Candida infected ICR/Swiss neutropenic mouse at 5 mg/kg, ip; format: ADME, organism-based; set-up: dose 5 mg/kg, route intraperitoneal, time infinity; details: plasma; in short: as §3
Candida albicans [27] = assay: Fungistatic activity against Candida albicans isolate K1 infected in ICR/Swiss neutropenic mouse after 24 hrs; format: functional
In short: (§4)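 Neutropenic female ICR/Swiss mice received cyclophosphamide sc at 150 mg/kg on day −4, 100 mg/kg on day −1 and 100 mg/kg on day +2. Mice were infected iv via the tail vein, and ip micafungin in 0.15 M NaCl started 2 h later. Six dose levels from 0.078 to 80 mg/kg/24 h were given q24h for 4 days, 3 mice per dose. Kidney CFU were counted at 96 h. The static dose was derived from a sigmoid Emax (Hill) fit.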

Nakaseomyces glabratus [28] = assay: Fungistatic activity against Candida glabrata isolate 37661 infected in ICR/Swiss neutropenic mouse after 24 hrs; format: functional; in short: as §4
Nakaseomyces glabratus [29] = assay: Fungistatic activity against Candida glabrata isolate 34341 infected in ICR/Swiss neutropenic mouse after 24 hrs; format: functional; in short: as §4
Nakaseomyces glabratus [30] = assay: Fungistatic activity against Candida glabrata isolate 32930 infected in ICR/Swiss neutropenic mouse after 24 hrs; format: functional; in short: as §4
Nakaseomyces glabratus [31] = assay: Fungistatic activity against Candida glabrata isolate 5376 infected in ICR/Swiss neutropenic mouse after 24 hrs; format: functional; in short: as §4
Nakaseomyces glabratus [32] = assay: Fungistatic activity against Candida glabrata isolate 570 infected in ICR/Swiss neutropenic mouse after 24 hrs; format: functional; in short: as §4
Candida albicans [33] = assay: Antifungal activity against Candida albicans isolate 98-17 infected in ICR/Swiss neutropenic mouse assessed as dose required for 1-log kill after 24 hrs; format: functional; in short: as §1
Candida albicans [34] = assay: Antifungal activity against Candida albicans isolate K1 infected in ICR/Swiss neutropenic mouse assessed as dose required for 1-log kill after 24 hrs; format: functional; in short: as §1

CCCCCOc1ccc(-c2cc(-c3ccc(C(=O)N[C@H]4C[C@@H](O)[C@@H](O)NC(=O)[C@@H]5[C@@H](O)[C@@H](C)CN5C(=O)[C@H]([C@H](O)CC(N)=O)NC(=O)[C@H]([C@H](O)[C@@H](O)c5ccc(O)c(OS(=O)(=O)O)c5)NC(=O)[C@@H]5C[C@@H](O)CN5C(=O)[C@H]([C@@H](C)O)NC4=O)cc3)no2)cc1 [MICAFUNGIN] (X1-[Orn(4R-OH,5R-OH)]T[Hyp][hTyr(3S-OH,4S-OH,3'-OSO3H)][Gln(3R-OH)][Pro(3S-OH,4S-Me)]; lactam 1-C)
Activity (Nakaseomyces glabratus [1]): 6.7 mg/kg
RatioAUC/MIC [2]: 1103
RatioAUC/MIC [3]: 3571
fAUC/MIC [4]: 19.6
fAUC/MIC [5]: 13
fAUC/MIC [6]: 2.51
fAUC/MIC [7]: 8.9
RatioAUC/MIC [8]: 18400
RatioAUC/MIC [9]: 3107
RatioAUC/MIC [10]: 7886
RatioAUC/MIC [11]: 848
fAUC/MIC [12]: 10.6
fAUC/MIC [13]: 4.21
fAUC/MIC [14]: 18.8
fAUC/MIC [15]: 4.33
fAUC/MIC [16]: 25
fAUC/MIC [17]: 30.2
AUC [18]: 126 µg·h/mL
MIC50 (Candida albicans [19]): 0.015 µg/mL (≈ 0.0118 µM)
MIC90 (Candida albicans [19]): 0.03 µg/mL (≈ 0.0236 µM)
MIC50 (Nakaseomyces glabratus [20]): 0.015 µg/mL (≈ 0.0118 µM)
MIC90 (Nakaseomyces glabratus [20]): 0.015 µg/mL (≈ 0.0118 µM)
MIC (Nakaseomyces glabratus [21]): 0.12 µg/mL (≈ 0.0945 µM)
MIC50 (Nakaseomyces glabratus [21]): 0.06 µg/mL (≈ 0.0472 µM)
MIC (Nakaseomyces glabratus [22]): 0.016 µg/mL (≈ 0.0126 µM)
MIC50 (Nakaseomyces glabratus [22]): 0.008 µg/mL (≈ 0.0063 µM)
MIC (Nakaseomyces glabratus [23]): 0.016 µg/mL (≈ 0.0126 µM)
MIC50 (Nakaseomyces glabratus [23]): 0.008 µg/mL (≈ 0.0063 µM)
Cmax [24]: 53 µg/mL
half-life [25]: 16 h
AUC(0-inf) [26]: 138 µg·h/mL
Activity (Candida albicans [27]): 2.84 mg/kg
Activity (Nakaseomyces glabratus [28]): 9.25 mg/kg
Activity (Nakaseomyces glabratus [29]): 2.18 mg/kg
Activity (Nakaseomyces glabratus [30]): 0.06 mg/kg
Activity (Nakaseomyces glabratus [31]): 0.9 mg/kg
Activity (Nakaseomyces glabratus [32]): 3.76 mg/kg
Activity (Candida albicans [33]): 4.6 mg/kg
Activity (Candida albicans [34]): 4.08 mg/kg
